ChEMBL document CHEMBL1153571, “New imidazo[1,2-a]quinoxaline derivatives: synthesis and in vitro activity against human melanoma” (Eur J Med Chem, 2009)

Test system: A-375
Experiment: Cytotoxicity against human A375 cells after 96 hrs by MTT assay
Format: functional, cell-based
Details: A-375, 96 h
How it was run: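 A375 human melanoma cells (ATCC) in RPMI-1640 with 10% heat-inactivated FBS, 2 mM L-glutamine, penicillin/streptomycin/amphotericin B, 37 °C, 5% CO2. Plated at 5000 cells/well, attached overnight. Compounds added in 1% DMSO/medium over a log dilution range and left for 96 h. MTT then added for 4 h at 37 °C. Formazan dissolved in isopropanol/1 M HCl (96/4), read at 570 nm. Survival expressed as % of vehicle control, IC50 taken from sigmoidal curves. At least three experiments in triplicate.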

Compound | IC50
CNc1nc2ccccc2n2c(CCc3ccccc3)cnc12 | 1.57 µM
CNc1nc2ccccc2n2c(-c3ccccc3OC)cnc12 | 122 µM
CNc1nc2ccccc2n2c(-c3ccc(OC)cc3)cnc12 | 0.37 µM
CCOc1cccc(-c2cnc3c(NC)nc4ccccc4n23)c1 | 0.3 µM
CNc1nc2ccccc2n2c(-c3cccc(C(F)(F)F)c3)cnc12 | 1.28 µM
CNc1nc2ccccc2n2c(-c3cccc(O)c3)cnc12 | 0.56 µM
CNc1nc2ccccc2n2c(-c3cccc(F)c3)cnc12 | 24.9 µM
CNc1nc2ccccc2n2c(-c3cccc([N+](=O)[O-])c3)cnc12 | 40 µM
CNc1nc2ccccc2n2c(-c3cccc(OC)c3)cnc12 | 0.2 µM
CNc1nc2ccccc2n2c(-c3cccc(C(=O)O)c3)cnc12 | 3.47 µM
CNc1nc2ccccc2n2c(-c3ccoc3)cnc12 | 74.1 µM
CNc1nc2ccccc2n2c(-c3cccc(C#N)c3)cnc12 | 27 µM
CNc1nc2ccccc2n2c(-c3cccc(Cl)c3)cnc12 | 1.78 µM
CNc1nc2ccccc2n2c(-c3ccccc3)cnc12 | 2.19 µM
CNc1nc2ccccc2n2c(-c3cccc(Br)c3)cnc12 | 0.65 µM
CCOP(=O)(OCC)C(C)NC(=O)N(CCCl)N=O (configuration not stated) [FOTEMUSTINE] | 173 µM
CC(C)Cn1cnc2c(N)nc3ccccc3c21 [IMIQUIMOD] | 70.3 µM
